Measured values taken from ChEMBL document CHEMBL2311339, “Identification of GZD824 as an orally bioavailable inhibitor that targets phosphorylated and nonphosphorylated breakpoint cluster region-Abelson (Bcr-Abl) kinase and overcomes clinically acquired mutation-induced resistance against imatinib” (J Med Chem, 2013).
Active and inactive are the calls of the source. No cut-off for these calls is given here.

Legend:
[1] = Half life in rat liver microsomes at 1 uM; format: ADME, Microsome
[2] = target: Tyrosine-protein kinase ABL1 (Homo sapiens, UniProt P00519, T315I); format: cell-based
KU812 = assay: Antitumor activity against human KU812 cells xenografted in mouse assessed as induction of tumor regression at 1 mg/kg, po qd for 14 days; format: functional, organism-based; parameters: dose 1 mg/kg
[3] = target: Serine/threonine-protein kinase B-raf (Homo sapiens) (UniProt P15056); assay: Binding affinity to BRAF (unknown origin) at 10 nM after 2 hrs by FRET assay
BaF3 [4] = assay: Antitumor activity against mouse BA/F3 cells expressing wild type BCR-ABL allografted in SCID mouse assessed as inhibition of tumor growth at 1 mg/kg/day, po qd for 14 days; format: functional, organism-based
Summary of the method: (§1)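 Ba/F3 cells stably expressing Bcr-Abl (wild type or mutant) were grown in RPMI 1640 with 10% FBS and no IL-3, then suspended in saline (2.5 × 10^7 cells/mL) and given as 0.2 mL s.c. in the right flank. Groups were randomised at 100−200 mm3. Once-daily oral gavage for 14 days in DMSO/Cremophor/ethanol/saline vehicle; reference imatinib 50 or 100 mg/kg/day. Volume L × W²/2 every 2 days; n = 10; t test versus vehicle.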

BaF3 [5] = assay: Antitumor activity against mouse BA/F3 cells expressing wild type BCR-ABL allografted in SCID mouse assessed as induction of tumor regression at 5 mg/kg/day, po qd for 14 days; format: functional, organism-based; summary of the method: as §1
K562 = assay: Antitumor activity against human K562 cells xenografted in mouse assessed as inhibition of tumor growth at 1 mg/kg, po qd for 14 days; format: functional; details: K562, 336 h, read-out: TGI
Summary of the method: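 K562 cells in normal saline (2.5 × 10^7 cells/mL, 0.2 mL) injected subcutaneously into right flank; mice randomized when mean tumor volume reached 100−200 mm3. Dosing once daily by oral gavage for 14 consecutive days in 1% DMSO, 22.5% Cremophor, 7.5% ethanol, 69% saline. Tumor volume (L × W2/2) and body weight every 2 days; n = 10/group; unpaired Student's t test vs vehicle.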

Sequence of Serine/threonine-protein kinase B-raf (Homo sapiens) (P15056 whole entry): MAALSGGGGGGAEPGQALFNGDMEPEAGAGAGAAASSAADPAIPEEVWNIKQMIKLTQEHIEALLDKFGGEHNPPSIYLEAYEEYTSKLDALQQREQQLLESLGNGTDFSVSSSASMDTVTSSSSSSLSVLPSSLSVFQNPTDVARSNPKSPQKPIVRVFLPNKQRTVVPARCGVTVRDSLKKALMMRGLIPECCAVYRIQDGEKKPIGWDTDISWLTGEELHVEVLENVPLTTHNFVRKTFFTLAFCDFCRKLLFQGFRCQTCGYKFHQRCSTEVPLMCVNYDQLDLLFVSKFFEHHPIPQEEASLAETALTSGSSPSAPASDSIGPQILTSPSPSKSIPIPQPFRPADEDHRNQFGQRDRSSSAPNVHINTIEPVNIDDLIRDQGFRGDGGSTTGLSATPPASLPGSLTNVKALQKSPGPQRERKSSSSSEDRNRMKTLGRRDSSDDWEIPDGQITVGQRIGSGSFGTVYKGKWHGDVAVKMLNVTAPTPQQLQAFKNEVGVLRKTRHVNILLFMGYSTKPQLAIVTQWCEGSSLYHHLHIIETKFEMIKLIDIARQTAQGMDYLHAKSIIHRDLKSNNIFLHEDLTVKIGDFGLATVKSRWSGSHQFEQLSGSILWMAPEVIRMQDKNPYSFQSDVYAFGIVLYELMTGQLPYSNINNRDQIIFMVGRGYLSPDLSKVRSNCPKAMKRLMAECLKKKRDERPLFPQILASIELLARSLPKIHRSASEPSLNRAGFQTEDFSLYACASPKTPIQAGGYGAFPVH

## Cc1ccc(C(=O)Nc2ccc(CN3CCN(C)CC3)c(C(F)(F)F)c2)cc1C#Cc1cnc2[nH]ncc2c1 [OLVEREMBATINIB]
[1]
  half-life at 1 µM: 56 min
[2]
  IC50: 680 pM
KU812
  Activity: Active
[3]
  Activity: inactive
BaF3 [4]
  TGI: Active
BaF3 [5]
  Activity: Active
K562
  inhibition in vivo at 1 mg/kg: 68.3%
